# Measured values gathered from unrelated publications.
# Each line is one published result; the experiments were not run side by side.
# Target: 5'-AMP-activated protein kinase catalytic subunit alpha-1 (PRKAA1, Homo sapiens, UniProt Q13131)
# Technique: competition with immobilised ligand
SMILES,effect on,concentration,remaining binding
Cc1c(NC(=O)c2cc(C(N)=O)nc3cc(F)ccc23)c(C(F)(F)F)nn1Cc1ccc(C(C)(C)C)cc1,cell-free assay,1 µM,100%
C[C@H]1CCN(c2nccc(-c3cnn4ncccc34)n2)C1,binding,1 µM,93%
CNCc1ccccc1-c1csc([C@@H](C)Nc2nc(C)nc3cc(OC)c(OC)cc23)c1,cell-free assay,1 µM,100%
COc1cnc(Nc2cccc(S(N)(=O)=O)c2)nc1N1CCN(c2ccccc2)CC1,binding,1 µM,100%
O=C(NCCCN1CCOCC1)c1ccc(Nc2nccc(-c3cc4ccccc4s3)n2)cc1,binding,1 µM,42%
O=C(Nc1c[nH]nc1C(=O)NC1CCNCC1)c1cc(F)cc(F)c1,binding,1 µM,100%
CC(C)CC(=O)N1CCc2nc(-c3ccc(Br)cc3)nc(N(C)Cc3ccccc3)c2C1,cell-free assay,0.1 µM,100%
Cc1cnn2ncc(-c3ccnc(N(C)C)n3)c2c1,binding,1 µM,93%
CS(=O)(=O)NCC[C@H](NC(=O)c1cncc2c1cnn2-c1ccc(F)cc1)c1ccnc(S(C)(=O)=O)c1,cell-free assay,1 µM,100%
COc1ncc2cc3ccccc3nc2c1C#N,cell-free assay,5 µM,100%
COc1ccnn2ncc(-c3ccnc(N(C)C)n3)c12,binding,1 µM,97%
C=CC(=O)N1CCC(C(=O)NCC(=O)N2CCN(c3nc(-c4cnc(N)nc4C(F)F)nc(N4CCOCC4)n3)CC2)CC1,binding,1 µM,97%
O=C(NCCCN1CCOCC1)c1ccc(Nc2ncc(Cl)c(-c3ccc(Cl)s3)n2)cc1,binding,1 µM,15%
CC(=O)N1CCC(c2ccc(C(=O)NC3=NCCN3)cc2C(F)(F)F)CC1,cell-free assay,1 µM,100%
c1cncc(-c2cccc(Nc3nccc(NC4CCCCC4)n3)c2)c1,binding,10 µM,15%
N[C@H]1CCN(c2nccc(-c3cnn4ncccc34)n2)C1,binding,1 µM,100%
O=S(=O)(NC1CCC(c2cc(F)ccc2F)(S(=O)(=O)c2ccc(Cl)cc2)CC1)C(F)(F)F (stereo not drawn),cell-free assay,1 µM,100%
CN(C)c1nccc(-c2cnn3ncccc23)n1,binding,1 µM,100%
O=C(c1ccc(Nc2nccc(-c3cc4ccccc4s3)n2)cc1)N1CCC(N2CCCC2)CC1,binding,1 µM,36%
c1cnn2ncc(-c3ccnc(N4CCC45COC5)n3)c2c1,binding,1 µM,92%
Nc1ncc2c(n1)-c1c([nH]c3ccc(C#CC4CC4)cc13)CCCC2,binding,1 µM,97%
